# Published values from different studies.
# Protocols differ between the studies behind these lines.
# Target: Dual specificity mitogen-activated protein kinase kinase 2 (MAP2K2, Homo sapiens, UniProt P36507)
SMILES,assay,setting,measurement,result
CCCCC(=O)Nc1ccc(-c2ccc3ncn(CCC)c(=O)c3c2)cn1,"binding, competition with immobilised ligand",0.5 µM,remaining binding,68%
C#Cc1cc(-c2cc(Nc3nc(N[C@@H](C)c4ccc(F)cn4)ncc3Cl)n[nH]2)ccc1C=O,"enzyme activity, inhibitor",0.2 µM,inhibition,20.9%
CN1CCN(C(=O)c2ccc(NC(=O)Nc3ccc(N(C)c4ccnc(Nc5ccc(CS(C)(=O)=O)cc5)n4)cc3)cc2)CC1,"binding, competition with immobilised ligand",1 µM,remaining binding,40%
CO[C@@H]1[C@H](N(C)C(=O)c2ccccc2)C[C@H]2O[C@]1(C)n1c3ccccc3c3c4c(c5c6ccccc6n2c5c31)C(=O)NC4,"enzyme activity, inhibitor",1 µM,inhibition,20%
COc1ccc2oc(-c3ccc4nc(N)oc4c3)c/c(=N\c3ccccc3NC(=O)CCN)c2c1,binding,1 µM,remaining binding,106%
N#Cc1ccc(NC(=O)Nc2ccccc2)cc1,"cell-free assay, competition with immobilised ligand",25 µM,remaining binding,64%
COc1ccc2[nH]c3c4[nH]c5ccc(OC)cc5c4c4c(c3c2c1)C(=O)NC4=O,"binding, competition with immobilised ligand",1 µM,remaining binding,59%
CC(C)S(=O)(=O)c1ccc2nccc(Nc3ccc4sc(C5CCCC5)nc4c3)c2c1,"enzyme activity, inhibitor",1 µM,activity vs control,98%
Cc1cc(O)c(-c2ccc([C@@H](C)CN(C)C)cc2)c2c1[nH]c(=O)c1sccc12,"enzyme activity, inhibitor",0.1 µM,inhibition,24.2%
C=CC(=O)N1CCC([C@@H]2CCNc3c(C(N)=O)c(-c4ccc(Oc5ccccc5)cc4)nn32)CC1,"enzyme activity, inhibitor",1 µM,inhibition,99%
